Consider four molecules from ChEMBL document CHEMBL1149538, “A high-throughput assay for O-GlcNAc transferase detects primary sequence preferences in peptide substrates” (Bioorg Med Chem Lett, 2007).

Where a SMILES comes first, the peptide text is derived from it.

Holding throughout (settings): BL21-DE3
Data set [1] addresses T1, UDP-N-acetylglucosamine--peptide N-acetylglucosaminyltransferase 110 kDa subunit (Homo sapiens) (UniProt O15294).
T1 sequence (whole entry): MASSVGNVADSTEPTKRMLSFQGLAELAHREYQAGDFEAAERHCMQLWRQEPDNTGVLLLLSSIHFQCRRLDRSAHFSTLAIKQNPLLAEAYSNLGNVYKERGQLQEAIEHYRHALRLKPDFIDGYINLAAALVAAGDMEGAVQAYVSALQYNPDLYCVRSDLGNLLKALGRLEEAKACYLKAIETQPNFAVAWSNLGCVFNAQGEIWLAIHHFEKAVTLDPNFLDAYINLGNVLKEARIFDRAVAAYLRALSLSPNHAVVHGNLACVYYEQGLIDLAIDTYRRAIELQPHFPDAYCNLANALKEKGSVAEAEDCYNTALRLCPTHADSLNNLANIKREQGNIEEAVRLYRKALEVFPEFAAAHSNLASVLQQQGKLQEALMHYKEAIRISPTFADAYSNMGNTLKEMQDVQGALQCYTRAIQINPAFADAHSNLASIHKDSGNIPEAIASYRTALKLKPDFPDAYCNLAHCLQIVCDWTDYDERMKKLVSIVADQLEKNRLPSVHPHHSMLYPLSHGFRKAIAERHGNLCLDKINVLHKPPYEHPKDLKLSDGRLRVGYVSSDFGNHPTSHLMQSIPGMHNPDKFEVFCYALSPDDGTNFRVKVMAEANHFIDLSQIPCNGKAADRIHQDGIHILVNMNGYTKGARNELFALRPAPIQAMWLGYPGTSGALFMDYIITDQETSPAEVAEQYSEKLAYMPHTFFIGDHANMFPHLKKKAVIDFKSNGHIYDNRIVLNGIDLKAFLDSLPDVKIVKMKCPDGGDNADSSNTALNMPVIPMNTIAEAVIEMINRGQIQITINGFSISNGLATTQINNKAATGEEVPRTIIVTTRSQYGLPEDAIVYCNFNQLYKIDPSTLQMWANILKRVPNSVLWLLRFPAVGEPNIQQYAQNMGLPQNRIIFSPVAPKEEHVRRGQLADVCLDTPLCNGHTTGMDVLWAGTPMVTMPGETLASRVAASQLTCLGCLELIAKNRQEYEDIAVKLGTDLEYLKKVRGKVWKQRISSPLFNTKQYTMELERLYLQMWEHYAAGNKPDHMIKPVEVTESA
Put plainly: Binding affinity to human OGT expressed in Escherichia coli […] cells assessed as alpha-FLAG-HRP activity relative to alpha-A-crystallin peptide by azido-ELISA. An outline of the steps: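 Biotinylated peptides are reacted at saturating levels with Ni-column-purified human OGT from E. coli BL21(DE3), plus UDP-GlcNAz 62.5 μM, MgCl2 12.5 μM and β-mercaptoethanol 1 mM, for 4 h at 37 °C. Reactions are stopped with pH 4.5 sodium acetate and captured on NeutrAvidin. Product is tagged with phosphine-FLAG, detected by anti-FLAG-HRP/TMB at A450, normalized to the parent peptide after Ala-peptide background subtraction. Data are from 3 experiments, each in triplicate.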

Substrate in data set [2]: CC[C@H](C)[C@H](NC(=O)[C@H](C)N)C(=O)N1CCC[C@H]1C(=O)N[C@H](C(=O)N[C@@H](CO)C(=O)N[C@@H](CCCNC(=N)N)C(=O)N1CCC[C@H]1C(=O)N[C@@H](CCC(=O)O)C(=O)N[C@@H](CCCCN)C(=O)O)C(C)C
The experiment in a line: (§1) Binding affinity to human OGT expressed in Escherichia coli BL1 (DE3) cells by azido-ELISA. An outline of the steps:
(§2)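 Km is derived from the azido-ELISA using Ni-purified human OGT expressed in E. coli BL21(DE3), with UDP-GlcNAz as donor, MgCl2 and β-mercaptoethanol, incubated at 37 °C. Biotinylated peptide product is captured on NeutrAvidin, Staudinger-tagged with phosphine-FLAG (0.2 mM, 2 h, 37 °C), and quantified by anti-FLAG-HRP with TMB at 450 nm.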

Substrate in data set [3]: CC[C@H](C)[C@H](NC(=O)[C@H](C)N)C(=O)N1CCC[C@H]1C(=O)N[C@H](C(=O)N[C@@H](CO)C(=O)N[C@@H](CCCNC(=N)N)C(=O)N[C@@H](C)C(=O)N[C@@H](CCC(=O)O)C(=O)N[C@@H](CCCCN)C(=O)O)C(C)C
The description is as §1. The method, boiled down:
as §2

Substrate in data set [4]: CC[C@H](C)[C@H](NC(=O)[C@H](C)N)C(=O)N1CCC[C@H]1C(=O)N[C@H](C(=O)N[C@@H](CO)C(=O)N[C@@H](CCCNC(=N)N)C(=O)N[C@@H](CCC(=O)O)C(=O)N[C@@H](CCC(=O)O)C(=O)N[C@@H](CCCCN)C(=O)O)C(C)C
Described as §1. An outline of the steps: as §2

Turning to `CC[C@H](C)[C@H](NC(=O)[C@H](C)N)C(=O)N1CCC[C@H]1C(=O)N[C@H](C(=O)N[C@@H](CO)C(=O)N[C@@H](CCCNC(=N)N)C(=O)N[C@@H](CCC(=O)O)C(=O)N[C@@H](CCCNC(=N)N)C(=O)N[C@@H](CCCCN)C(=O)O)C(C)C` (H-AIPVSRERK-OH), the Activity in data set [1] came to 0.2.
`CC[C@H](C)[C@H](NC(=O)[C@H](C)N)C(=O)N1CCC[C@H]1C(=O)N[C@@H](C)C(=O)N[C@@H](CO)C(=O)N[C@@H](CCCNC(=N)N)C(=O)N[C@@H](CCC(=O)O)C(=O)N[C@@H](CCC(=O)O)C(=O)N[C@@H](CCCCN)C(=O)O` (H-AIPASREEK-OH): in data set [1], the Activity came to 0.1.
`CC[C@H](C)[C@H](NC(=O)[C@H](C)N)C(=O)N1CCC[C@H]1C(=O)N[C@H](C(=O)N[C@@H](CO)C(=O)N[C@@H](CCC(=O)O)C(=O)N[C@@H](CCC(=O)O)C(=O)N[C@@H](CCC(=O)O)C(=O)N[C@@H](CCCCN)C(=O)O)C(C)C` (H-AIPVSEEEK-OH): in data set [1], the Activity was 0.

B1: UDP-N-acetylglucosamine--peptide N-acetylglucosaminyltransferase 110 kDa subunit (Homo sapiens), O15294 (protein)
chain: MASSVGNVADSTEPTKRMLSFQGLAELAHREYQAGDFEAAERHCMQLWRQEPDNTGVLLLLSSIHFQCRRLDRSAHFSTLAIKQNPLLAEAYSNLGNVYKERGQLQEAIEHYRHALRLKPDFIDGYINLAAALVAAGDMEGAVQAYVSALQYNPDLYCVRSDLGNLLKALGRLEEAKACYLKAIETQPNFAVAWSNLGCVFNAQGEIWLAIHHFEKAVTLDPNFLDAYINLGNVLKEARIFDRAVAAYLRALSLSPNHAVVHGNLACVYYEQGLIDLAIDTYRRAIELQPHFPDAYCNLANALKEKGSVAEAEDCYNTALRLCPTHADSLNNLANIKREQGNIEEAVRLYRKALEVFPEFAAAHSNLASVLQQQGKLQEALMHYKEAIRISPTFADAYSNMGNTLKEMQDVQGALQCYTRAIQINPAFADAHSNLASIHKDSGNIPEAIASYRTALKLKPDFPDAYCNLAHCLQIVCDWTDYDERMKKLVSIVADQLEKNRLPSVHPHHSMLYPLSHGFRKAIAERHGNLCLDKINVLHKPPYEHPKDLKLSDGRLRVGYVSSDFGNHPTSHLMQSIPGMHNPDKFEVFCYALSPDDGTNFRVKVMAEANHFIDLSQIPCNGKAADRIHQDGIHILVNMNGYTKGARNELFALRPAPIQAMWLGYPGTSGALFMDYIITDQETSPAEVAEQYSEKLAYMPHTFFIGDHANMFPHLKKKAVIDFKSNGHIYDNRIVLNGIDLKAFLDSLPDVKIVKMKCPDGGDNADSSNTALNMPVIPMNTIAEAVIEMINRGQIQITINGFSISNGLATTQINNKAATGEEVPRTIIVTTRSQYGLPEDAIVYCNFNQLYKIDPSTLQMWANILKRVPNSVLWLLRFPAVGEPNIQQYAQNMGLPQNRIIFSPVAPKEEHVRRGQLADVCLDTPLCNGHTTGMDVLWAGTPMVTMPGETLASRVAASQLTCLGCLELIAKNRQEYEDIAVKLGTDLEYLKKVRGKVWKQRISSPLFNTKQYTMELERLYLQMWEHYAAGNKPDHMIKPVEVTESA
With B1, the Km in data set [2] was determined as 0.8 µM; in data set [3] it was 0.5 µM; in data set [4], 8.7 µM.
